Compound activity deposited in PubChem BioAssay by several laboratories.
The list is not random: actives were taken first. Their share in the collection is about 5.9%.
MT1-MMP txn act: MT1-MMP promoter transcription activation; HT1080 MT1-MMP promoter luciferase reporter, luminescence, overnight; stronger effect = higher value; activation factor at 10 µM; 0.16% of 86,000 active;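 active means activation factor of at least 2 for MT1-MMP transcription at 10 µM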
Jurkat tox 60K: reduces viability or proliferation of Jurkat cells | inhibition, % at 4 µM | Jurkat E6.1 viability, ATP luminescence, 48 h | 1.2% of 56,000 active;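 active means inhibition above the mean inhibition of all tested compounds plus 3 SD, cut at about 28% in these data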
Fibroblast inh: blocks proliferation of human lung fibroblasts | LL 47 human lung fibroblast viability, ATP luminescence; stronger effect = lower value | viability, % at 10 µM | 1.1% of 85,000 active | AID 719;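 active means viability at or below 50% in the single dose screen; inactive means viability above 50%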;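 further: compound exposure lasted 72 h before the ATP readout; 100% = median luminescence of untreated cell-only wells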
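Material: human LL 47 lung fibroblast cells; quantity: 1,150 cells/well; medium: IMEM plus 15% FBS; doses: 0.1% DMSO in all compound wells; timing: overnight attachment after seeding, then 72 h compound exposure at 37 °C; detection: CellTiter-Glo luminescence; measure: % viability of median cell-only signal; controls: cell-only wells, no compound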
H69AR inhibit: blocks growth of human H69AR lung tumor cells. H69AR lung tumor viability, ATP luminescence, 72 h; stronger effect = lower value. viability, % at 10 µM. 6% of 85,000 active;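 active means viability at or below 40%; inactive means viability above 40%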;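 further: multidrug resistant small cell line overexpressing MRP-1 efflux transporter; 100% = mean luminescence of untreated control wells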
PTK2B oligo ant: blocks oligomerization of human Pyk2 in cells. 0.83% of 99,000 active. Q14289. z-score (the deposit names both 25 µM and 10 µM). AID 1347419. Q293 cells, Pyk2 FERM NanoBiT luminescence; stronger effect = lower value;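 active means Z-score of -3 or lower, scaled per plate to the spread of control and sample wells; inactive means z-score above -3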;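 further: negative z-score means lost luminescence so less FERM oligomerization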
Target sequence (Q14289 whole entry, looked up): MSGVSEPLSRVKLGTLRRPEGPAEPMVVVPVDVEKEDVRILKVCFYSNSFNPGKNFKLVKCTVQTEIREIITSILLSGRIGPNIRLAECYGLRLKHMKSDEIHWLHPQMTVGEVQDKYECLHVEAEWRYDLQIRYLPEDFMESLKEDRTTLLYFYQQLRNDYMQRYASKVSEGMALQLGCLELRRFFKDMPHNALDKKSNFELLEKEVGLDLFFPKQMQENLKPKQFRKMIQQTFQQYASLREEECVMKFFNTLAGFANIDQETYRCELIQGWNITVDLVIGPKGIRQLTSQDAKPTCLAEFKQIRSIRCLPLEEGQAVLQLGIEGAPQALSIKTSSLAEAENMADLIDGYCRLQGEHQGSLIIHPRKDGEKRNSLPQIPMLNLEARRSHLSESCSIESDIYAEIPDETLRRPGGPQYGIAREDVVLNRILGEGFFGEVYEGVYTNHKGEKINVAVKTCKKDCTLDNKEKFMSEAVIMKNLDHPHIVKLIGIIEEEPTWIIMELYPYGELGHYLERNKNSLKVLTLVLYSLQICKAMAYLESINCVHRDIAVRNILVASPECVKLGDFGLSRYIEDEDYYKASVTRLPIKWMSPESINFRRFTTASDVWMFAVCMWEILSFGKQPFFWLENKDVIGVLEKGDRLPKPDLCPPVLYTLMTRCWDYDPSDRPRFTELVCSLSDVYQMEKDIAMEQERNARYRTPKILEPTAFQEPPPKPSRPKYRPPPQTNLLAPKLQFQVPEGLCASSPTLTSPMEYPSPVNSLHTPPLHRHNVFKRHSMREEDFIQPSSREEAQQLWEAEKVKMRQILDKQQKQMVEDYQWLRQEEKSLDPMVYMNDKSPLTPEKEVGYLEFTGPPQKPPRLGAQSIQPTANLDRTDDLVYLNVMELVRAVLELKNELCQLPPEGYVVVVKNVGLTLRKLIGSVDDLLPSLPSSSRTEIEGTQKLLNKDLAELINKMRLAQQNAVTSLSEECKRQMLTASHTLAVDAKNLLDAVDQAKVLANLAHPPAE
HUVEC prolif 384: inhibitors of human endothelial cell proliferation | viability, % at 10 µM (by protocol) | 1.1% of 86,000 active | HUVEC proliferation, CellTiter-Glo luminescence, 72 h; stronger effect = lower value | AID 648;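 active means viability at or below 30%; inactive means viability above 30%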;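 further: 100% = median luminescence of DMSO-only cell control wells on each plate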
An asterisk follows results filed as active; x = not tested or not shown.

SMILES	MT1-MMP txn act	Jurkat tox 60K	Fibroblast inh	H69AR inhibit	PTK2B oligo ant	HUVEC prolif 384
CCOC(=O)Cc1csc(NC(=O)c2ccc(S(=O)(=O)N3CCCC3)cc2)n1	1.1	11	99	99	0.06	87
CC1(C)Cc2c(sc3nc(-c4cccs4)n(N)c(=O)c23)CO1	1.3	x	83	35*	-1.3	84
CC(=O)Nc1ccc2[nH]c(C)cc(=O)c2c1	x	x	98	92	-0.19	92
CCOc1cccc(NC(=O)C2CC(=O)N(C)C(=Nc3cccc(F)c3)S2)c1 (centres undefined)	x	5	x	x	-2.4	x
COc1ccc(OC)c(C2CC(=O)c3c([nH]c(C(=O)OCC4CCCO4)c3C)C2)c1 (centres undefined)	1.1	4	x	x	x	x
N#Cc1ccc(-c2cccnc2)nc1SCC(=O)Nc1sc2c(c1C#N)CCC2	1.1	x	31*	101	-2	38
CN1CC(=O)NC1=NC(=O)c1ccc(Cl)c(S(=O)(=O)N2CCCCCC2)c1	1.1	2	84	12*	0.08	89
CCOC(=O)N1CCC(NC(=O)c2cnn3c(C(F)(F)F)cc(-c4cccc(OC)c4)nc23)CC1	1.1	-1	27*	98	x	48
CCOc1ccc(C)cc1S(=O)(=O)n1ccc(C)n1	1.1	11	96	99	0.07	98
Cc1cc(C)cc(OC(=O)CS(=O)c2ccc(C(F)(F)F)cc2[N+](=O)[O-])c1 (centres undefined)	1.1	x	84	15*	-0.54	64*
N#CC(c1cccc(Cl)c1)c1ncc(C(F)(F)F)cc1Cl (centres undefined)	x	x	x	x	-1.4	x
CC1CCC(NC(=O)CC2Oc3ccccc3NC2=O)CC1 (centres undefined)	1.1	2	104	94	x	101
Cc1cccc(OCc2nnc(NC(=O)Cc3cccs3)s2)c1	1	x	96	75	0.19	71
CCS(=O)(=O)CCSc1nc2ccccc2s1	1.1	1	98	93	0.33	87
C=CCc1ccc(OCC(O)COc2ccc(CC=C)cc2OC)c(OC)c1	1	x	100	35*	-1.8	85
COc1ccc(Cl)cc1C(=O)NC(=S)Nc1cc(-c2nc3ccccc3[nH]2)ccc1C	x	x	x	x	0.62	x
O=C(CN(C(=O)Cn1nnc(-c2cccs2)n1)c1cnc2ccccc2c1)NCC1CCCO1 (centres undefined)	1	-5	96	88	0.51	88
COc1ccc(C2NC(=O)N(CCCC(=O)O)C(C)=C2C(=O)OCc2ccccc2)cc1 (centres undefined)	1.2	x	x	x	x	x
O=C1c2sc3nc4c(c(=O)n3c2C(=O)N1c1ccccc1)CCC4	1.1	1	90	35*	1.1	98
CCC/C=C(\CCC)C(NC(=O)c1ccco1)c1ccc(C(=O)OC)cc1 (centres undefined)	1	x	x	x	x	x
CCOC(=O)C1=C(CSc2nc(CC)c(C)cc2C#N)OC(N)=C(C#N)C1c1ccccc1 (centres undefined)	1.1	x	78	28*	-1.1	78
Cc1ccc2[nH]c(C)c(/C=N/Nc3nc4ccccc4s3)c2c1	1.3	x	63	4.6*	-0.23	42
Cc1ccc(CNC(=O)CS(=O)(=O)CC(=O)O)cc1	x	x	97	94	0.38	97
O=S(=O)(NCc1cccnc1)c1ccc(Cl)s1	1	x	97	95	1.5	91
COc1ccccc1NC(=O)c1ccc(-c2ccccc2F)o1	x	8	91	53	-2.2	75
SMILES	MT1-MMP txn act	Jurkat tox 60K	Fibroblast inh	H69AR inhibit	PTK2B oligo ant	HUVEC prolif 384
Cc1ccc(O)c(-c2cc(-c3ccccc3C)[nH]n2)c1	1.9	0	62	0.5*	-0.15	35
Cc1ccc(C2CC(c3ccccc3)=NN2C(=S)Nc2ccccc2)o1 (centres undefined)	x	x	x	x	-0.66	x
CC(=O)C1=C(C)NC(C)=C(C(C)=O)C1c1cccs1	1	-3	x	x	0.39	x
CCn1c(SCC(=O)Nc2cc(C)on2)nc2c1c(=O)n(C)c(=O)n2C	1	9	97	101	1.8	106
COc1ccc(-c2noc(CSc3nc4ccccc4c(=O)n3-c3ccccc3)n2)cc1	1	2	86	29*	-0.87	83
Cc1noc(C)c1CSc1nnc2n(-c3ccccc3)c(=O)c3ccccc3n12	1	-3	87	81	x	104
CC(=O)Nc1cccc(NC(=O)CSc2nnc(Cc3cccn3C)n2-c2ccc(C)cc2)c1	1.1	8	x	x	0.45	x
COc1ccc(C2CC(c3c(O)cc(C)oc3=O)=NCCS2)c(OC)c1 (centres undefined)	0.9	95*	48*	24*	0.19	48
Cc1nc([N+](=O)[O-])c(Br)n1CC(=O)c1ccc(Cl)cc1	1.1	x	77	1.2*	-0.23	77
CCCSc1nc(N2CCOCC2)c2c(c1C#N)CCCC2	1	x	89	87	-1.3	104
Cc1ccc2c(c1)c1c3n2CCN=C3CCC1	1.2	x	98	92	-0.29	83
COc1ccc(C2Nc3ccccc3C(=O)N2c2ccc(C)cc2)cc1Cn1nnc2ccccc21 (centres undefined)	x	x	x	x	-2.1	x
